Measured values reported in article PMC4333497 (British Journal of Cancer, 2015).
“Also recorded” adds a separate entry of the source.

How the values were obtained:
HSP70 = HSP70 levels in PBMCs by ELISA; type: in vivo, human
[1] = Plasma pharmacokinetics of HSP990 after oral dosing; type: in vivo, human; settings: for AUClast: day 22; for Cmax: steady state
Procedure, shortened: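 Oral dosing 30 min after a light breakfast, then a 3-h fast, with meal timing recorded. Plasma was assayed centrally by validated LC-MS/MS and analysed non-compartmentally. Day effect was tested by ANCOVA on log-transformed AUC and Cmax with a linear mixed-effect model.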

[2] = system: patients with advanced solid tumours; assay: Safety: adverse events graded by NCI CTCAE version 3.0 in phase I study; type: in vivo, human
Procedure, shortened: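 Toxicity was graded by NCI CTCAE v3.0 during oral dosing in 28-day cycles. Assessments covered physical and neurological examination, vital signs, weight, performance status, and AEs/SAEs. Haematology, coagulation, biochemistry and urinalysis were done at baseline, on day 1 of every cycle, at the last visit and when clinically indicated. ECGs were done on day 1 of each cycle. ECHO/MUGA was done at baseline, at the end of cycles 2–4, then every other month. Data were summarised descriptively.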

dogs = settings: preclinical pharmacology studies, ref Novartis, 2012; cited from earlier work
advanced solid tumours [3] = assay: Tumour response according to RECIST version 1.0; type: in vivo, human
Procedure, shortened: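 Tumours were assessed radiologically at baseline, at the end of every two 28-day cycles and at the end of treatment. Response was classified per RECIST version 1.0. Patients had at least one measurable lesion at entry and received oral capsules once or twice weekly until progression, unacceptable toxicity or withdrawal.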

rats = settings: preclinical pharmacology studies, ref Novartis, 2012; cited from earlier work
[4] = rat model; preclinical; cited from earlier work
[5] = system: patients with advanced solid tumours; assay: Dose-limiting toxicities and MTD/RP2D determination; type: in vivo, human
Procedure, shortened: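 Oral capsules, once or twice weekly, in 28-day cycles under fasting conditions. Cohorts had at least three patients. A DLT was any clinically relevant AE or abnormal laboratory value in the first 28 days. A Bayesian logistic regression model with escalation with overdose control estimated the posterior probability of DLT at each dose level from cycle 1 data. MTD/RP2D was set from the model plus safety review by investigators.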

advanced solid tumours [6] = assay: FDG-PET metabolic response; type: in vivo, human
Procedure, shortened: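 FDG-PET was done at screening/baseline, on day 10 of cycle 1 and on day 2 of cycle 3. Maximum SUV was summed across all target lesions (sSUVmax). A reduction of ⩾25% counted as objective metabolic response and an increase of ⩾25% as progression. Any new PET lesion counted as metabolic progression.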

[7] = all patients (N=64), two patients

COc1cccc(-c2cc(F)ccc2[C@H]2Cc3nc(N)nc(C)c3C(=O)N2)n1 [HSP990]
HSP70 induction in PBMCs (HSP70; once-weekly administration, 2.5 to 60 mg): tended to increase with dose across the 5 mg weekly to 30 mg weekly dose groups | HSP70 induction in PBMCs (HSP70; twice-weekly administration, 25 mg): greater than that seen in once weekly 30 mg to 60 mg dose levels | AUClast ([1]; 25 mg twice-weekly): 14200 ng·h/mL | Cmax ([1]; 25 mg twice-weekly): 232 ng/mL | AUClast ([1]; 50 mg once-weekly): 7959 ng/mL | Cmax ([1]; 50 mg once-weekly): 552 ng/mL | t1/2 ([1]; both dosing schedules): ~20 h | Time to peak concentrations ([1]; both dosing schedules, postdose): ~3 h | Drug accumulation ([1]; days 1 and 22 of cycle 1, multiple- or twice-weekly doses): no drug accumulation | Apparent clearance ([1]; oral): ~6.4 L/h | Volume of distribution ([1]; oral, apparent): ~200 L | Total no. of patients who discontinue HSP990 (cause) beyond cycle 1 ([2]; 2.5 mg once weekly): 0 | Total no. of patients who discontinue HSP990 (cause) beyond cycle 1 ([2]; 5 mg once weekly): 0 | Total no. of patients who discontinue HSP990 (cause) beyond cycle 1 ([2]; 10 mg once weekly): 0 | Total no. of patients who discontinue HSP990 (cause) beyond cycle 1 ([2]; 20 mg once weekly): 1 (digestive disorder) | Description of grade ⩾3 drug-related AEs beyond cycle 1 ([2]; 25 mg twice weekly): Diarrhoea | Grade ⩾3 drug-related AEs beyond cycle 1 ([2]; 25 mg twice weekly): 2 | Total no. of patients who discontinue HSP990 (cause) beyond cycle 1 ([2]; 25 mg twice weekly): 0 | Total no. of patients who discontinue HSP990 (cause) beyond cycle 1 ([2]; 30 mg once weekly): 0 | Grade ⩾3 drug-related AEs beyond cycle 1 ([2]; 50 mg once weekly): 6 | Description of grade ⩾3 drug-related AEs beyond cycle 1 ([2]; 60 mg once weekly): Diarrhoea | Grade ⩾3 drug-related AEs beyond cycle 1 ([2]; 60 mg once weekly): 3 | Total no. of patients who discontinue HSP990 (cause) beyond cycle 1 ([2]; 60 mg once weekly): 2 (diarrhoea) | Adverse events requiring dose adjustment or study drug interruption, patients ([2]; all patients (N=64)): 30% | Discontinued treatment for AEs of any causality, patients ([2]; all patients (N=64)): 14% | Drug-related AE that led to study discontinuation, patients ([2]; all patients (N=64)): 11% | Drug-related abdominal pain, patients ([2]; all patients (N=64)): 16% | Drug-related anorexia, patients ([2]; all patients (N=64)): 25% | Drug-related diarrhoea, patients ([2]; all patients (N=64)): 73% | Drug-related dizziness, patients ([2]; all patients (N=64)): 19% | Drug-related insomnia, patients ([2]; all patients (N=64)): 25% | Drug-related nausea, patients ([2]; all patients (N=64)): 22% | Drug-related tremor, patients ([2]; all patients (N=64)): 19% | Drug-related vomiting, patients ([2]; all patients (N=64)): 14% | Grade 3 QTc prolongation, drug-related [2, 7]: 3% | Grade 3 asthenia, drug-related [2, 7]: 3% | Grade 3 hyponatremia, drug-related [2, 7]: 3% | Grade 3 increased ALT and/or AST, drug-related [2, 7]: 3% | Dose delays ([2]; all patients, mostly due to AEs): 22 patients | Neurotoxicities leading to study drug discontinuation, patients ([2]; during and beyond cycle 1, all patients): 14% | Drug-related deaths ([2]; on study and up to 28 days after the last dose): No drug-related deaths | Doses at which tremors and ataxia were observed (dogs): ≥ 2 mg/kg | Partial or complete responses (RECIST) (advanced solid tumours [3]; all patients): No objective responses were seen; also recorded: No partial or complete responses were observed | Best overall response of stable disease (advanced solid tumours [3]; all patients (N=64)): 25 patients | Prolonged stable disease (⩾6 months), patients (advanced solid tumours [3]; all patients (N=64)): 11% | Stable disease as best overall response, patients (advanced solid tumours [3]; all patients (N=64)): 39% | Stable disease as best overall response, patients (advanced solid tumours [3]; twice-weekly dosing schedule (7 out of 11 patients)): 64% | Effects on CNS (rats): no effects on CNS | Distribution in brain tissues [4]: highly distributed in the brain tissues | Total no. of patients with DLTs ([5]; 2.5 mg once weekly, 3 DLT evaluable patients): 0 | Total no. of patients with DLTs ([5]; 5 mg once weekly, 5 DLT evaluable patients): 0 | Total no. of patients with DLTs ([5]; 10 mg once weekly, 7 DLT evaluable patients): 0 | Total no. of patients with DLTs ([5]; 20 mg once weekly, 6 DLT evaluable patients): 0 | Total no. of patients with DLTs ([5]; 30 mg once weekly, 4 DLT evaluable patients): 0 | Number of DLTs encountered ([5]; 50 mg once a week, 22 patients): 5 DLTs | Total no. of patients with DLTs ([5]; 50 mg once weekly, 22 DLT evaluable patients): 4 | Patients who experienced DLTs ([5]; all dose levels and schedules): seven | Patients with ⩾25% reduction in sSUVmax of target lesions (advanced solid tumours [6]; 5 mg weekly): 1 patient | Patients with ⩾25% reduction in sSUVmax of target lesions (advanced solid tumours [6]; 25 mg twice weekly): 3 patients | Patients with ⩾25% reduction in sSUVmax of target lesions (advanced solid tumours [6]; 30 mg weekly): 1 patient | Patients with ⩾25% reduction in sSUVmax of target lesions (advanced solid tumours [6]; 50 mg weekly): 6 patients | Complete metabolic response (advanced solid tumours [6]; all patients): No complete metabolic response
